# ChEMBL document CHEMBL3244415, “Synthesis and pharmacological properties of [5-isoleucine]-, [8-isoleucine]-, and [5,8-diisoleucine]bradykinin” (1979)
# Activity calls are given as the source filed them. The calls are words filed in the database; no cut-off is given here. Non-standard residues stand in square brackets, D forms with d. Residues, ends and D or L forms follow the SMILES beside them. Cha = N[C@@H](CC1CCCCC1)C(=O)O
# Experiments:
# Rattus norvegicus [1] = organism: Rattus norvegicus; experiment: Vasodepressor activity in rat assessed as ratio of intraarterial dose of bradykinin to dose of compound that produce 20 mmHg fall in mean blood pressure; format: functional, Artery
# In short: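 Male rats were anesthetized with Dial-urethan. Mean arterial pressure was recorded from the femoral artery. Drugs were given in saline by intracarotid injection. The ratio compares bradykinin and analogue doses that each lower mean pressure by 20 mmHg.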
# Rattus norvegicus [2] = organism: Rattus norvegicus; experiment: Antagonist activity at bradykinin receptor in estrous rat uterus assessed as inhibition of bradykinin-induced myotropic activity at 2.5 x 10^-6 M preincubated for 2 mins followed by bradykinin addition; format: tissue-based
# In short: (§1)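 Uteri from estrous virgin rats were suspended in modified deJalon's solution containing 20 mg/L CaCl2, kept at 30 °C and gassed with 98% O2-2% CO2. Isotonic contractions were recorded under 1 g tension. Analogue was added to the bath 2 min before various doses of bradykinin. Potency was compared at the concentration giving 50% maximal contraction.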
# Rattus norvegicus [3] = organism: Rattus norvegicus; experiment: Intrinsic activity at bradykinin receptor in estrous rat uterus assessed as ratio of bradykinin dose to compound dose to give 50% maximum myotropic activity
# In short: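 Uteri from estrous virgin rats were bathed in modified deJalon's solution with 20 mg/L CaCl2, at 30 °C, gassed with 98% O2-2% CO2. Isotonic contractions were recorded under 1 g tension. Full dose-response curves were run for bradykinin and analogue. The potency ratio was taken at the dose giving 50% maximal contraction.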
# Rattus norvegicus [4] = organism: Rattus norvegicus; experiment: Antagonist activity at bradykinin receptor in estrous rat uterus assessed as inhibition of bradykinin-induced myotropic activity at 1 x 10^-6 M preincubated for 2 mins followed by bradykinin addition; format: tissue-based; in short: as §1
# Rattus norvegicus [5] = organism: Rattus norvegicus; experiment: Antagonist activity at bradykinin receptor in estrous rat uterus assessed as inhibition of bradykinin-induced myotropic activity at 1 x 10^-5 M preincubated for 2 mins followed by bradykinin addition; format: tissue-based; in short: as §1
# Rattus norvegicus [6] = experiment: Vasodepressor activity in rat assessed as ratio of bradykinin dose to compound intravenous dose that produce 20 mmHg fall in mean blood pressure; format: functional
# Cavia porcellus = organism: Cavia porcellus; experiment: Intrinsic activity at bradykinin receptor in guinea pig ileum assessed as ratio of bradykinin dose to compound dose to give 50% maximum myotropic activity; format: tissue-based
# In short: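 Strips of terminal guinea pig ileum, 2–3 cm long, were held in Tyrode's solution at 36 °C and bubbled with 95% O2-5% CO2. Isotonic contractions were recorded under 1 g tension. Full dose-response curves were run for bradykinin and analogue. The potency ratio was taken at the dose giving 50% maximal contraction.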
inhibition (Rattus norvegicus [2]),Ratio (Rattus norvegicus [3]),inhibition (Rattus norvegicus [4]),inhibition (Rattus norvegicus [5]),Compound,Ratio (Rattus norvegicus [1]),Ratio (Rattus norvegicus [6]),Ratio (Cavia porcellus)
inactive,0.00028,–,–,H-RPPGISPFR-OH,0.00018,–,–
–,–,inactive,–,H-RPPGFSPIR-OH,0.00056,–,–
–,< 0.0002,–,inactive,H-RPPGISPIR-OH,< 0.00018,–,–
–,0.33,–,–,N=C(N)NCCC[C@H](NC(=O)[C@H](CC1CCCCC1)NC(=O)[C@@H]1CCCN1C(=O)[C@H](CO)NC(=O)[C@H](CC1CCCCC1)NC(=O)CNC(=O)[C@@H]1CCCN1C(=O)[C@@H]1CCCN1C(=O)[C@@H](N)CCCNC(=N)N)C(=O)O (H-RPPG[Cha]SP[Cha]R-OH),–,1,1
